Experiments:
Type in all cases: ADME
Cytochrome P450 4F2 [1] = target: T1, Cytochrome P450 4F2 (Homo sapiens, UniProt P78329); experiment: Drug level in human liver microsomes treated with BSA bound d6-alpha-tocopheryl quinone assessed as CYP4F2-mediated compound formation at 4.4 mM preincubated for 10 mins followed by NADPH addition measured after 20 mins by LS-MS analysis
T1 sequence (P78329 whole entry): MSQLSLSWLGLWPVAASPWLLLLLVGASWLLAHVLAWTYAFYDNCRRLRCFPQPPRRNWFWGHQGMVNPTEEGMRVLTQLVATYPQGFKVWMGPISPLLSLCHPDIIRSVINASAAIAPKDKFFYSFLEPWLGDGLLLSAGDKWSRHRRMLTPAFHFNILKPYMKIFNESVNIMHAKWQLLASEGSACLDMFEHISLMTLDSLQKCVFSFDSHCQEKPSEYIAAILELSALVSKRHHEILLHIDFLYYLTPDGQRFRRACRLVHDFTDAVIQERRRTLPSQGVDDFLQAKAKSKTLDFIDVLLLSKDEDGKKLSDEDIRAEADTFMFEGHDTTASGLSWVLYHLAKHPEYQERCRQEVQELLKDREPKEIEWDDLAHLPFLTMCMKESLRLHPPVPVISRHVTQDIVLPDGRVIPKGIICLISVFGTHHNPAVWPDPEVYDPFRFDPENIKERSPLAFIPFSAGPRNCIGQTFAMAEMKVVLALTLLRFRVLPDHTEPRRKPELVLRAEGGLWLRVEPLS
Method in brief: (§1)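 Pooled human liver microsomes (20 mg/ml protein) in 100 mM KH2PO4 pH 7.2. d6-αTQ–BSA complex added from a 4.4 mM stock. Preincubated 10 min at 37 °C, then NADPH added to 1 mM final (NAD at 1 mM if used); 20 min at 37 °C, then chilled on ice. d0-ω-hydroxy-αTQ added as internal standard, extracted with ethyl acetate then hexanes:MTBE. Read-out by positive-ion C18 LC-MS.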

Cytochrome P450 4F2 [2] = target: T1, Cytochrome P450 4F2; experiment: Drug level in human liver microsomes treated with BSA bound d6-alpha-tocopheryl quinone assessed as CYP4F2-mediated compound formation by measuring compound retention time at 4.4 mM preincubated for 10 mins followed by NADPH addition measured after 20 mins by LS-MS analysis; method in brief: as §1
Cytochrome P450 4F2 [3] = target: T1, Cytochrome P450 4F2; experiment: (§2) Drug level assessed as recombinant human CYP4F2 expressed in insect cell microsomes-mediated compound formation treated with BSA bound d6-alpha-tocopheryl quinone at 10 uM preincubated for 10 mins followed by NADPH addition measured after 20 mins in presence of recombinant human CYP reductase and cytochrome b5 by LS-MS analysis; conditions: recombinant enzyme
Method in brief: (§3)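 Insect cell microsomes co-expressing recombinant human CYP4F2, cytochrome b5 and NADPH P450 reductase (100 pmol CYP/mL) in 100 mM KH2PO4 pH 7.2 with d6-αTQ–BSA complex (10 μM). Preincubated 10 min at 37 °C, then NADPH added to 1 mM final; 20 min at 37 °C, then chilled on ice. Internal standard d0-ω-hydroxy-αTQ added, extracted with ethyl acetate then hexanes:MTBE. Products identified by reversed-phase C18 LC-MS retention time and mass spectra.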

Cytochrome P450 4F2 [4] = target: T1, Cytochrome P450 4F2; experiment: as §2, with “formation by measuring compound retention time” for “formation”; conditions: recombinant enzyme; method in brief: as §3

With [2H]C([2H])([2H])C1=C(C)C(=O)C(CC[C@](C)(O)CCC[C@H](C)CCC[C@H](C)CCCC(C)CO)=C(C([2H])([2H])[2H])C1=O (stereo not given in full) the Drug metabolism (Cytochrome P450 4F2 [1]) was “Metabolite_Detected”, the Retention_time (Cytochrome P450 4F2 [2]) was 8.8 min and the Drug metabolism (Cytochrome P450 4F2 [3]) was “Metabolite_Detected”. For the same molecule, the Retention_time (Cytochrome P450 4F2 [4]) was 8.8 min.

For [2H]C([2H])([2H])C1=C(C)C(=O)C(CC[C@](C)(O)CCC[C@H](C)CCC[C@H](C)CCCC(C)C(=O)O)=C(C([2H])([2H])[2H])C1=O (stereo not given in full), the Drug metabolism (Cytochrome P450 4F2 [1]) was “Metabolite_Detected”, the Retention_time (Cytochrome P450 4F2 [2]) was 7.1 min and the Drug metabolism (Cytochrome P450 4F2 [3]) was “Metabolite_Detected”. It also gave a Retention_time (Cytochrome P450 4F2 [4]) of 7.42 min.

[2H]C([2H])([2H])C1=C(C)C(=O)C(CC[C@](C)(O)CCC[C@H](C)CCC[C@H](C)CCCC(C)C)=C(C([2H])([2H])[2H])C1=O was tested, and the Drug metabolism (Cytochrome P450 4F2 [1]) was “Metabolite_Detected” and the Retention_time (Cytochrome P450 4F2 [2]) was 11.87 min.

Source: ChEMBL document CHEMBL4265989, “ω-Hydroxylation of α-tocopheryl quinone reveals a dual function for cytochrome P450-4F2 in vitamin E metabolism” (Bioorg Med Chem, 2018)
